Data from ChEMBL document CHEMBL2029242 (J Med Chem, 2012).

Legend:
Aurora kinase A = Aurora kinase A (Homo sapiens, UniProt O14965); assay: Inhibition of Aurora A in human HEK293 cells after 1 hr by competition binding assay; type: cell-based
In short: (§1)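 KINOMEscan competition binding. Binding reactions ran at rt for 1 h. Unbound kinase was captured on an immobilized affinity ligand and quantified by qPCR. Each kinase was tested individually.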

[1] = Clearance in Cynomolgus monkey at 1 mg/kg, iv and 10 mg/kg, po; type: ADME, organism-based, Macaca fascicularis; conditions: in vivo
In short: (§2)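 Single-dose PK. Rats: male Sprague−Dawley, jugular-catheterized, 1 mg/kg iv in 3:1 PEG400/water (n = 2) and 10 mg/kg po in Pharmatek #6 (n = 3). Female athymic nude mice: 100 mg/kg po in Pharmatek #6 (n = 3). Beagle dogs and male cynomolgus monkeys (n = 3): crossover, 1 mg/kg iv and 10 mg/kg po in 22% HPβCD, overnight fast. Plasma LC-MS/MS to 24 h; noncompartmental parameters, mean ± SD.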

[2] = Tmax in athymic nude mouse at 100 mg/kg, po; type: ADME, organism-based; design: dose 100 mg/kg, route oral; conditions: in vivo
In short: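 Female athymic nude mice (20–25 g, n = 3) received a single oral dose of 100 mg/kg in Pharmatek #6, calculated as free base. Blood was drawn into K3EDTA at 15 and 30 min and at 1, 2, 4, 6 and 24 h. Plasma was analyzed by LC-MS/MS. Parameters came from noncompartmental linear-trapezoidal analysis; mean ± SD reported.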

[3] = Clearance in beagle dog at 1 mg/kg, iv and 10 mg/kg, po; type: ADME, organism-based, Canis lupus familiaris; conditions: in vivo; in short: as §2
[4] = Tmax in beagle dog at 10 mg/kg, po; type: ADME, organism-based, Canis lupus familiaris; design: dose 10 mg/kg, route oral; conditions: in vivo
In short: (§3)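 Male non-naive cynomolgus monkeys (2.6–3.4 kg) and beagle dogs (10.3–11.9 kg), n = 3 each, were dosed in a crossover design with a ≥7-day washout. Doses were 10 mg/kg by nasogastric gavage and 1 mg/kg as a saphenous iv bolus, both free base in 22% HPβCD. Animals were fasted overnight until about 4 h post dose. Femoral plasma was sampled from predose to 24 h and analyzed by LC-MS/MS. Parameters came from noncompartmental analysis; mean ± SD reported.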

[5] = AUC (infinity) in Sprague-Dawley rat at 10 mg/kg, po; type: ADME, organism-based; design: time infinity, dose 10 mg/kg, route oral; conditions: plasma; in short: as §2
[6] = Half life in Cynomolgus monkey liver microsomes; type: ADME, Macaca fascicularis, Microsome
In short: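 Pooled liver microsomes (0.5 mg/mL) in 0.1 M phosphate pH 7.4 with 6.5 mM MgCl2 and compound at 1 μM (0.2% DMSO). NADPH (1 mM) started the reaction at 37 °C, with minus-NADPH and testosterone controls. Aliquots taken at 0, 5, 15, 30 and 60 min were quenched in acetonitrile; duplicates.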

[7] = molecular target: Dual specificity mitogen-activated protein kinase kinase 2 (Homo sapiens, UniProt P36507); assay: Inhibition of MEK2 in human HEK293 cells after 1 hr by competition binding assay; type: cell-based; in short: as §1
A-375 = assay: Cytotoxicity against human A375 cells expressing BRAF V600E mutant after 72 hrs by cell titer blue assay; type: functional, cell-based; conditions: A-375, 72 h
In short: (§4)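 Cells were grown in ATCC-recommended media and kept overnight in 0.5% serum. They were then exposed to compound for 72 h, and Cell Titer Blue was added for 3 h. EC50 came from fluorometric concentration−response curves, run in duplicate and repeated at least once.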

Mus musculus [8] = assay: Toxicity in athymic nude mouse xenografted with human COLO205 cells at 10 mg/kg, po bid for 14 days measured upto 1 week post dosing; type: organism-based, COLO 205; design: dose 10 mg/kg, route oral; conditions: in vivo
In short: (§5)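 Athymic nude mice (20–25 g) were inoculated subcutaneously in the flank with 1×10^6 Colo-205 cells. At 150–200 mm3 they were randomized (n = 10/group) to oral vehicle (22% HPβCD) or 10, 30 or 100 mg/kg BID for 14 days. Calipers were used three times weekly. Body weight and behavior were monitored, with 7–10 days of follow-up after dosing. Partial regression meant volume falling in ≥3 successive measurements, ending below baseline but still palpable.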

[9] = molecular target: Mitogen-activated protein kinase 3 (Homo sapiens, UniProt P27361); assay: Inhibition of ERK1 in human HEK293 cells after 1 hr by competition binding assay; type: cell-based; in short: as §1
[10] = Volume of distribution in beagle dog at 1 mg/kg, iv and 10 mg/kg, po; type: ADME, organism-based, Canis lupus familiaris; conditions: in vivo; in short: as §3
HCT-116 = assay: Cytotoxicity against human HCT116 cells expressing wild type BRAF after 72 hrs by cell titer blue assay; type: functional, cell-based; conditions: HCT-116, 72 h; in short: as §4
[11] = Oral bioavailability in Sprague-Dawley rat at 10 mg/kg; type: ADME, organism-based; conditions: in vivo
In short: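 Male Sprague-Dawley rats (250–350 g, jugular-catheterized) received a single dose either iv at 1 mg/kg in 3:1 PEG400/water (n = 2) or po at 10 mg/kg in Pharmatek #6 (n = 3). Plasma was sampled at 5 min (iv only), 15 and 30 min, and 1, 2, 4, 6 and 24 h. Samples were analyzed by LC-MS/MS after acetonitrile precipitation. Parameters came from noncompartmental linear-trapezoidal analysis of individual animals.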

[12] = Tmax in Cynomolgus monkey at 10 mg/kg, po; type: ADME, organism-based, Macaca fascicularis; design: dose 10 mg/kg, route oral; conditions: in vivo; in short: as §3
[13] = Half life in beagle dog at 1 mg/kg, iv and 10 mg/kg, po; type: ADME, organism-based, Canis lupus familiaris; conditions: in vivo; in short: as §2
Mus musculus [14] = assay: Toxicity in athymic nude mouse xenografted with human COLO205 cells at 30 mg/kg, po bid for 14 days measured upto 1 week post dosing; type: organism-based, COLO 205; design: dose 30 mg/kg, route oral; conditions: in vivo; in short: as §5
[15] = Cmax in Cynomolgus monkey at 10 mg/kg, po; type: ADME, organism-based, Macaca fascicularis; design: dose 10 mg/kg, route oral; conditions: in vivo; in short: as §2
[16] = molecular target: Serine/threonine-protein kinase B-raf (Homo sapiens, UniProt P15056, V600E)
Liver = assay: Intrinsic clearance in mouse liver microsomes; type: ADME, Microsome
Cytochrome P450 2D6 = Cytochrome P450 2D6 (Homo sapiens, UniProt P10635); assay: Inhibition of human CYP2D6; type: ADME
In short: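 Pooled human liver microsomes (0.25 mg/mL) with NADPH (1 mM) and five pooled probe substrates (testosterone, diclofenac, dextromethorphan, mephenytoin, phenacetin). Test compound ran at eight concentrations, 0.31−40 μM, 20 min at 37 °C, with pooled control inhibitors in parallel. Isoform-specific metabolites were measured by LC-MS/MS.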

Hs-578T = assay: Cytotoxicity against human Hs578T cells expressing wild type BRAF after 72 hrs by cell titer blue assay; type: functional, cell-based; in short: as §4
Mus musculus [17] = assay: Inhibition of BRAF V600E mutant-mediated MEK phosphorylation in human COLO205 cells xenografted in athymic nude mouse at 30 mg/kg, po after 6 hrs; type: functional; conditions: COLO 205, 6 h
In short: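 Mice bearing Colo-205 xenografts got one oral dose in 22% HPβCD; vehicle controls were run. Tumors were collected at time points over 24 h and lysed. pMEK and total MEK in the lysates were measured by immunoblotting and ELISA, and pMEK was normalized to total MEK.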

PC-3 = assay: Cytotoxicity against human PC3 cells expressing wild type BRAF after 72 hrs by cell titer blue assay; type: functional, cell-based; conditions: PC-3, 72 h; in short: as §4
[18] = Cmax in Sprague-Dawley rat at 10 mg/kg, po; type: ADME, organism-based; design: dose 10 mg/kg, route oral; conditions: in vivo; in short: as §2
[19] = molecular target: ALK tyrosine kinase receptor (Homo sapiens, UniProt Q9UM73); assay: Inhibition of ALK in human HEK293 cells after 1 hr by competition binding assay; type: cell-based
In short: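 Unbound kinase was captured on immobilized affinity ligand and quantified by qPCR. Kd came from eleven serial 3-fold dilutions, as the mean of duplicates.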

Sequence of ALK tyrosine kinase receptor (Q9UM73 whole entry): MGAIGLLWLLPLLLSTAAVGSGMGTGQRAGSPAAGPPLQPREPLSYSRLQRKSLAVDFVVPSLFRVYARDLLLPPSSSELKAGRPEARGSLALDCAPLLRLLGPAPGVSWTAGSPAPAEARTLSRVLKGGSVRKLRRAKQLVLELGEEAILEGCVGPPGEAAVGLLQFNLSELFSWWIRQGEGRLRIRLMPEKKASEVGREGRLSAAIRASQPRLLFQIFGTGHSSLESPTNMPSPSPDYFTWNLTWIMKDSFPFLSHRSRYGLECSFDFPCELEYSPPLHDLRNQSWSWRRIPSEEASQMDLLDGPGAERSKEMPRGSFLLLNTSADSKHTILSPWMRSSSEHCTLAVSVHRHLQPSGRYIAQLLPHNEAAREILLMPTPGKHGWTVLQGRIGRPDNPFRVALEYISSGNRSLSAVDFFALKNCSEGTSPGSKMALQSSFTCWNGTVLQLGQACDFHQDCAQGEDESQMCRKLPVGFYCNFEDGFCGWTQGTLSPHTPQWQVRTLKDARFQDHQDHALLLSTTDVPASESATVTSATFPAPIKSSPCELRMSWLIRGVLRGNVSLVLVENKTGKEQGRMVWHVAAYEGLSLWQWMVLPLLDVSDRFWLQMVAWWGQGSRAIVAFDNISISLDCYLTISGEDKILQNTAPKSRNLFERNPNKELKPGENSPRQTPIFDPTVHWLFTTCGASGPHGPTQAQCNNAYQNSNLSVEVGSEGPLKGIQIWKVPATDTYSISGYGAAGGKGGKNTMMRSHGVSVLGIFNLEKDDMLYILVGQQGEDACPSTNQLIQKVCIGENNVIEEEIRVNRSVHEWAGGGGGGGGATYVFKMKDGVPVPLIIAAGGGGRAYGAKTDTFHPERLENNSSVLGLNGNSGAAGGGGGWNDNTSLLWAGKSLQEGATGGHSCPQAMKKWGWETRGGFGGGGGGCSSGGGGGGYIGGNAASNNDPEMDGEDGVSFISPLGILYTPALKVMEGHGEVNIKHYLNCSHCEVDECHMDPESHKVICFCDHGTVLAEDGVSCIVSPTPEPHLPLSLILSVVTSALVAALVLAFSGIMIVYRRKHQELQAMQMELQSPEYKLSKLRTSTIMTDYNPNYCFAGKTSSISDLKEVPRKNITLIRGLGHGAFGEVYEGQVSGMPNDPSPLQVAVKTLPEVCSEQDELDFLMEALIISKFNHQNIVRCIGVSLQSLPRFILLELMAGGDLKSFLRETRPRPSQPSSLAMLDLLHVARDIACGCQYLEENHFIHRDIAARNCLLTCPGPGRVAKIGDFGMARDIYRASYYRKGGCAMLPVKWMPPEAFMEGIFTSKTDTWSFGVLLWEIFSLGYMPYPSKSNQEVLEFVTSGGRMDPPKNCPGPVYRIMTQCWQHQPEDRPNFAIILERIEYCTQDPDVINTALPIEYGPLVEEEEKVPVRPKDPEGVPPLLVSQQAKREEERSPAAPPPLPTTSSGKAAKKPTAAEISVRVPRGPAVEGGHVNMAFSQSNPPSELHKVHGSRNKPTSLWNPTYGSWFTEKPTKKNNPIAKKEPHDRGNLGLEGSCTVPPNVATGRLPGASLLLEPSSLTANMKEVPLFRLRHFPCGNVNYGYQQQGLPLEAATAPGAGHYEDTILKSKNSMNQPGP
Sequence of Cytochrome P450 2D6 (P10635 whole entry, canonical isoform): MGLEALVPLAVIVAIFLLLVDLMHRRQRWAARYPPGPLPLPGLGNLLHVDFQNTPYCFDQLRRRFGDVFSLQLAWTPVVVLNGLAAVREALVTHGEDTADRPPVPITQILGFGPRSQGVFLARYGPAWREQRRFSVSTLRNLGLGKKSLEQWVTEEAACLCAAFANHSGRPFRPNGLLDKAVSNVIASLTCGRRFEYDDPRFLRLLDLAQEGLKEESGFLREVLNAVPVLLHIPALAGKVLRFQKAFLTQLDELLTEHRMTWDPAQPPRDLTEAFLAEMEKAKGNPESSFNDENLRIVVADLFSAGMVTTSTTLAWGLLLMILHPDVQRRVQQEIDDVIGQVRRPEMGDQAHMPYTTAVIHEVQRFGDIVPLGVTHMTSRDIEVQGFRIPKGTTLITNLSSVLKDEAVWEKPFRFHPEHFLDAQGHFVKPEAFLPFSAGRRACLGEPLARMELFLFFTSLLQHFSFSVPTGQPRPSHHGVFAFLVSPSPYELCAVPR
Sequence of Aurora kinase A (O14965 whole entry): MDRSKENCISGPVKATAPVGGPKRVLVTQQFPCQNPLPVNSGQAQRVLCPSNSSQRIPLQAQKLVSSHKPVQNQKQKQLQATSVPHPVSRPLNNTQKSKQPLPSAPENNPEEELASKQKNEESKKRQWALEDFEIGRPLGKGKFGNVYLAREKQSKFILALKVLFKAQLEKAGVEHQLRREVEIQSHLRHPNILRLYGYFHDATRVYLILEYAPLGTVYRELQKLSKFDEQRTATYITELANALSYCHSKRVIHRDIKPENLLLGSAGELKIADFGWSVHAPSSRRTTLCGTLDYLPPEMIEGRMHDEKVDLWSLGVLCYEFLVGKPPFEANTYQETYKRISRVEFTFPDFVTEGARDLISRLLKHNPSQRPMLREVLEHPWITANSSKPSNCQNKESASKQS
Sequence of Serine/threonine-protein kinase B-raf (P15056 2-766 V600E limits assumed): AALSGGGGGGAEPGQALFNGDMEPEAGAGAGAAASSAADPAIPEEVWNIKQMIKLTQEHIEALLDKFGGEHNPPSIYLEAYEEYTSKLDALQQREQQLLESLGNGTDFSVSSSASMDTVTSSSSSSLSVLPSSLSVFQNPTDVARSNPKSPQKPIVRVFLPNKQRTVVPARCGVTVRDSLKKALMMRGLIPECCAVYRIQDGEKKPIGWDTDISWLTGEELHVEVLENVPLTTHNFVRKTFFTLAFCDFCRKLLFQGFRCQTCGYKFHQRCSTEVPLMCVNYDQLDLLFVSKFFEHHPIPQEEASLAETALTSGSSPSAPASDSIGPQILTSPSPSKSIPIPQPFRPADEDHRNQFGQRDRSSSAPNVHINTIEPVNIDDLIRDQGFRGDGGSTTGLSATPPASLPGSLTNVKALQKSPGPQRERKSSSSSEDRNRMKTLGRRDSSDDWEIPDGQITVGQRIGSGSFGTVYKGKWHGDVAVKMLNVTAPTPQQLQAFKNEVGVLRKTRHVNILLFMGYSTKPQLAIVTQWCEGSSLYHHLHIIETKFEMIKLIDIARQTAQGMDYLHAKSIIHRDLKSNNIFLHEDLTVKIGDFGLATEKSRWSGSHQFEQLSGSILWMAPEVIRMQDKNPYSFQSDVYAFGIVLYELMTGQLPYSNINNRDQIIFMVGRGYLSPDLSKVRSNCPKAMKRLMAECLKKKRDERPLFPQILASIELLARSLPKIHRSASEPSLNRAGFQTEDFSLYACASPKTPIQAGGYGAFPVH
Sequence of Mitogen-activated protein kinase 3 (P27361 whole entry): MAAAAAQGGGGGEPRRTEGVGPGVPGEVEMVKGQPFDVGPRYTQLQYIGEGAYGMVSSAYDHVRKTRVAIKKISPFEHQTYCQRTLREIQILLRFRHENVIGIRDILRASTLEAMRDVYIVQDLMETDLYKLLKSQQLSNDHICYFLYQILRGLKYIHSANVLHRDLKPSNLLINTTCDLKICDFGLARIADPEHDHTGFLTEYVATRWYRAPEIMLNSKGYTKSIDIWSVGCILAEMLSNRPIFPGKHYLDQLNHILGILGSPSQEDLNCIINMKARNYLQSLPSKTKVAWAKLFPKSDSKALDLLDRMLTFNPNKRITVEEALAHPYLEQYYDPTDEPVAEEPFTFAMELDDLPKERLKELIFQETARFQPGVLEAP
Sequence of Dual specificity mitogen-activated protein kinase kinase 2 (P36507 whole entry): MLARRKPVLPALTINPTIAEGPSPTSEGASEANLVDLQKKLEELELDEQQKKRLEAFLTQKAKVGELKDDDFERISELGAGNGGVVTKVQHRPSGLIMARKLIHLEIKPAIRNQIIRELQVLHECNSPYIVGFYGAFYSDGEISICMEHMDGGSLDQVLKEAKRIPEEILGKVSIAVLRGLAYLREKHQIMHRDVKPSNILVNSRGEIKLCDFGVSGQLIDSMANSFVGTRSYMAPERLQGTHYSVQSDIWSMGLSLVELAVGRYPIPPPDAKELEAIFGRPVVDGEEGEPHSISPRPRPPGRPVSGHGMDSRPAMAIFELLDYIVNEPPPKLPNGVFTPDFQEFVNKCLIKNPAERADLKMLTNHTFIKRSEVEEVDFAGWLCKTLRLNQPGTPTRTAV

COc1cc2ncnc(Oc3cccc(NC(=O)Nc4cc(C(C)(C)C(F)(F)F)on4)c3)c2cc1OC [CEP-32496]
Kd (Aurora kinase A): > 10 µM
clearance [1]: 6.7 mL/min/kg
Tmax [2]: 1.3 h
clearance [3]: 5 mL/min/kg
Tmax [4]: 2 h
AUC(0-inf) [5]: 74.4 µM·h
half-life [6]: > 60 min
Kd [7]: 8.3 µM
IC50 (A-375): 78 nM
Activity (Mus musculus [8]): Non-toxic
Kd [9]: > 10 µM
Vd [10]: 4.5 L/kg
EC50 (HCT-116): 669 nM
bioavailability [11]: 94%
Tmax [12]: 4 h
half-life [13]: 720 min
Activity (Mus musculus [14]): Non-toxic
Cmax [15]: 4.3 µM
IC50 [16]: 82 nM
CLH (Liver): < 23 µL/min/mg
IC50 (Cytochrome P450 2D6): > 10 µM
EC50 (Hs-578T): 2740 nM
inhibition in vivo at 30 mg/kg (Mus musculus [17]): 75%
EC50 (PC-3): 6.26 µM
Cmax [18]: 6.5 µM
Kd [19]: > 10 µM
